For assay [1], the target named is T1, Enoyl-[acyl-carrier-protein] reductase [NADH] (Mycobacterium tuberculosis) (UniProt P9WGR1).
T1 sequence (whole entry): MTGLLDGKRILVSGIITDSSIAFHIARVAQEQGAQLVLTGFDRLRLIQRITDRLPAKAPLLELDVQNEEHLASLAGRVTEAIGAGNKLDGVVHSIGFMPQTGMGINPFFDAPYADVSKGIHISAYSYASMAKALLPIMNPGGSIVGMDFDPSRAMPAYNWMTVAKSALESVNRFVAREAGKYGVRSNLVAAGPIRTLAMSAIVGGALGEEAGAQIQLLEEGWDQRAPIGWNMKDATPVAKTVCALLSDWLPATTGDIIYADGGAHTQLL
In words: Inhibition of InhA in Mycobacterium tuberculosis H37Ra assessed as accumulation of trehalose monomycolates at 200 uM incubated for 48 hrs using [14C]acetate by TLC based metabolic labeling assay relative to control. The procedure, abridged: (§1)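 H37Ra was grown statically at 37 °C in 7H9/ADC/0.05% Tween 80 to OD600 0.290. Compound was added at 200 μM final (1% DMSO), with isoniazid 40 μM as control inhibitor. After 24 h shaking, 14C acetate (0.5 μCi/mL) was added for another 24 h. Total lipids were extracted with chloroform/methanol and washed biphasically. TLC in chloroform/methanol/water 20:4:0.5, then autoradiography.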

For assay [2], the target named is T1, Enoyl-[acyl-carrier-protein] reductase [NADH] (Mycobacterium tuberculosis). In words: Inhibition of InhA in Mycobacterium tuberculosis H37Ra assessed as reduction in mycolic acids synthesis by measuring MAME level at 200 uM incubated for 48 hrs using [14C]acetate by TLC based metabolic labeling assay relative to control. The essentials: (§2)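 H37Ra in 7H9/ADC/Tween 80 at OD600 0.290 received compound at 200 μM final (1% DMSO), with isoniazid 40 μM as control. After 24 h, 14C acetate (0.5 μCi/mL) was added for a further 24 h. FAMEs and MAMEs were prepared from whole cells, loaded normalised to OD600, separated by TLC, and detected by autoradiography.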

For assay [3] the target is unchanged. In words: Inhibition of InhA in Mycobacterium tuberculosis H37Ra assessed as reduction in mycolic acids synthesis by measuring FAME level at 200 uM incubated for 48 hrs using [14C]acetate by TLC based metabolic labeling assay relative to control. The essentials: as §2
For assay [4] the target is unchanged. In words: Inhibition of InhA in Mycobacterium tuberculosis H37Ra assessed as decrease in trehalose dimycolates level at 200 uM incubated for 48 hrs using [14C]acetate by TLC based metabolic labeling assay relative to control. The essentials: as §1
For assay [5] the target is unchanged. In words: Binding affinity to hexahistidine-SUMO tagged Mycobacterium tuberculosis InhA expressed in Escherichia coli BL21(DE3) at 1 mM in presence of 0.5 mM NAD+ by NMR spectroscopy. The essentials:
(§3)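 Ligand-observed NMR binding (CPMG T2 relaxation, WaterLOGSY, STD): 20 μM InhA (His6-SUMO tag removed by Ulp1, then gel-filtered) with 0.5 mM NAD+ and fragment at 1 mM. All three techniques were run on each fragment to validate thermal-shift hits.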

The target is the same in assay [6]. In words: Binding affinity to hexahistidine-SUMO tagged Mycobacterium tuberculosis InhA expressed in Escherichia coli BL21(DE3) at 1 mM in presence of 0.5 mM NAD+ by WaterLOGSY NMR analysis. The essentials:
as §3

The target is the same in assay [7]. In words: Inhibition of hexahistidine-SUMO tagged Mycobacterium tuberculosis InhA expressed in Escherichia coli BL21(DE3) at 2 mM preincubated for 10 mins with NADH before addition of 2-trans-octanoyl-CoA as substrate and measured after 20 mins by NADH oxidation detection based colorimetric assay relative to control. The essentials:
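InhA 100 nM in PIPES pH 7.5/NaCl/EDTA was preincubated 10 min with 0.25 mM NADH and fragment (1% DMSO). Reaction started with 1.5 mM 2-trans-octanoyl-CoA. A340 decrease was followed for 20 min.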

Assay [8] has the same target. In words: Binding affinity to hexahistidine-SUMO tagged Mycobacterium tuberculosis InhA expressed in Escherichia coli BL21(DE3) at 1 mM in presence of 0.5 mM NAD+ by CPMG NMR analysis. The procedure, abridged: as §3
Assay [9] has the same target. In words: Inhibition of hexahistidine-SUMO tagged Mycobacterium tuberculosis InhA expressed in Escherichia coli BL21(DE3) at 0.1 mM preincubated for 10 mins with NADH before addition of 2-trans-octanoyl-CoA as substrate and measured after 20 mins by NADH oxidation detection based colorimetric assay relative to control. The procedure, abridged:
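Percent inhibition at 100 μM: tag-cleaved InhA (100 nM) in 30 mM PIPES pH 7.5, 50 mM NaCl, 0.1 mM EDTA was preincubated 10 min at room temperature with 0.25 mM NADH and compound (1% DMSO). Reaction started with 1.5 mM 2-trans-octanoyl-CoA final. NADH oxidation was read at 340 nm for 20 min.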

The target in assay [10] is T2, Enoyl-[acyl-carrier-protein] reductase [NADH] (Mycobacterium tuberculosis, UniProt P9WGR1).
T2 sequence (P9WGR1 whole entry): T1 sequence (whole entry)
In words: Inhibition of hexahistidine-SUMO tagged Mycobacterium tuberculosis InhA expressed in Escherichia coli BL21(DE3) at preincubated for 10 mins with NADH before addition of 2-trans-octanoyl-CoA as substrate and measured after 20 mins by NADH oxidation detection based colorimetric assay.

Each structure is given as a SMILES string. Activity calls are given as the source filed them. The calls are words filed in the database; no cut-off is given here.

Consider `Cc1c(S(=O)(=O)Nc2cccc(CN)c2)sc2ccc(F)cc12`, for which the inhibition result in [1], in assay [2], in [3] and in assay [4] was “inactive” each time.

For `O=C(O)c1ccccc1C(=O)c1ccc(Cl)c([N+](=O)[O-])c1`, the outcome in [5], in [6] and in assay [8] was Active. The inhibition (commonly how much of the control response was suppressed) in assay [7] was “inactive”.

Take `O=C(O)CCc1cccc(Cl)c1`: the result in assay [5], in assay [6] and in [8] was Active. Further, the inhibition entry in [7] is “inactive”.

Regarding `NCc1cccc(NS(=O)(=O)/C=C/c2cccc(C(F)(F)F)c2)c1`, the inhibition entry in assay [1], in assay [2], in assay [3] and in assay [4] was “Active” throughout.

For `O=C(O)c1ccccc1-n1cccn1`, the result in assay [5], in [6] and in assay [8] was Active. Also, the inhibition entry in assay [7] was “inactive”.

With `NC(=O)c1cccc(NS(=O)(=O)/C=C/c2cccc(C(F)(F)F)c2)c1`, the inhibition in assay [9] turned out to be 0%.

With `O=C(O)/C=C/c1cccc(C(F)(F)F)c1`, the result in assay [5], in assay [6] and in assay [8] was Active.

Consider `NCc1cccc(NS(=O)(=O)c2cc3ccccc3o2)c1`, for which the inhibition entry in assay [1], in [2], in assay [3] and in [4] was “inactive” in each case. Also, the 50% inhibitory concentration (IC50) – broadly, the concentration that gives 50% inhibition – in [10] was determined as 22 µM.

For `NCc1ccc(NS(=O)(=O)/C=C/c2cccc(C(F)(F)F)c2)cc1`, the inhibition result in assay [1], in [2], in [3] and in assay [4] was “inactive” in each case.

For the compound `NCc1cccc(NS(=O)(=O)c2cc3ccccc3s2)c1`, the inhibition result in [1], in assay [2], in [3] and in [4] was “inactive” each time.

Take `O=C(O)c1cc2ccccc2cc1O`: the outcome in assay [5], in assay [6] and in assay [8] was Active. Also, the inhibition result in assay [7] was “inactive”.

In the case of `NNC(=O)c1ccncc1`, the inhibition in assay [2] and in assay [3] was 100% in each case.

On to `Cc1c(S(=O)(=O)Nc2cccc(CN)c2)sc2ccc(Cl)cc12`, for which the inhibition entry in [1], in assay [2], in assay [3] and in assay [4] was “inactive” in each case.

These data come from ChEMBL document CHEMBL4402593, “Fragment-Based Design of Mycobacterium tuberculosis InhA Inhibitors” (J Med Chem, 2020).
